# What was measured:
# Brain [1] = assay: Ratio of drug uptake in ddY mouse brain at 1 uCi/100 uL, iv after 2 mins to drug uptake in ddY mouse brain at 1 uCi/100 uL, iv after 60 mins; format: ADME, organism-based; details: in vivo
# How it was run: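 Normal female ddY mice (5 weeks) received the radiotracer iv, and brain uptake (% ID/g, n = 4) was measured by gamma counting at 2 and 60 min. The index is brain uptake at 2 min divided by brain uptake at 60 min.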
# [2] = Partition coefficient, log D of the compound; format: physicochemical; details: octanol/water
# How it was run: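 Radiotracer partitioned between n-octanol and PBS: vortexed 3 min at room temperature, centrifuged 5 min at 3000 rpm. Weighed samples of the octanol (100 μL) and buffer (500 μL) layers were counted. log D is the log of the ratio of counts per gram, octanol versus PBS.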
# Blood [3] = assay: Biodistribution in ddY mouse blood at 1 uCi/100 uL, iv after 2 mins by gamma counting; format: ADME, organism-based; details: in vivo
# How it was run: (§1)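 Normal female ddY mice (5 weeks, about 20 g; n = 4 per group) received radiotracer iv. Organs were removed and weighed at 2–120 min and counted in a γ-counter. Percent dose per gram of wet tissue was calculated against diluted aliquots of the injected material and reported as mean ± SD.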
# Brain [4] = assay: Biodistribution in ddY mouse brain at 1 uCi/100 uL, iv after 2 mins by gamma counting; format: ADME, organism-based; details: in vivo; how it was run: as §1
# Heart [5] = assay: Biodistribution in ddY mouse heart at 1 uCi/100 uL, iv after 2 mins by gamma counting; format: ADME, organism-based; details: in vivo; how it was run: as §1
# Liver [6] = assay: Biodistribution in ddY mouse liver at 1 uCi/100 uL, iv after 2 mins by gamma counting; format: ADME, organism-based; details: in vivo
# Spleen [7] = assay: Biodistribution in ddY mouse spleen at 1 uCi/100 uL, iv after 2 mins by gamma counting; format: ADME, organism-based; details: in vivo
# Lung [8] = assay: Biodistribution in ddY mouse lung at 1 uCi/100 uL, iv after 2 mins by gamma counting; format: ADME, organism-based; details: in vivo
# Kidney [9] = assay: Biodistribution in ddY mouse kidney at 1 uCi/100 uL, iv after 2 mins by gamma counting; format: ADME, organism-based; details: in vivo; how it was run: as §1
# Stomach [10] = assay: Biodistribution in ddY mouse stomach at 1 uCi/100 uL, iv after 2 mins by gamma counting; format: ADME, organism-based; details: in vivo
# Intestine [11] = assay: Biodistribution in ddY mouse intestine at 1 uCi/100 uL, iv after 2 mins by gamma counting; format: ADME, organism-based; details: in vivo; how it was run: as §1
# Thyroid gland [12] = assay: Biodistribution in ddY mouse thyroid at 1 uCi/100 uL, iv after 2 mins by gamma counting; format: ADME, organism-based; details: in vivo
# Blood [13] = assay: Biodistribution in ddY mouse blood at 1 uCi/100 uL, iv after 15 mins by gamma counting; format: ADME, organism-based; details: in vivo, 0.25 h; how it was run: as §1
# Brain [14] = assay: Biodistribution in ddY mouse brain at 1 uCi/100 uL, iv after 15 mins by gamma counting; format: ADME, organism-based; details: in vivo, 0.25 h; how it was run: as §1
# Heart [15] = assay: Biodistribution in ddY mouse heart at 1 uCi/100 uL, iv after 15 mins by gamma counting; format: ADME, organism-based; details: in vivo, 0.25 h; how it was run: as §1
# Liver [16] = assay: Biodistribution in ddY mouse liver at 1 uCi/100 uL, iv after 15 mins by gamma counting; format: ADME, organism-based; details: in vivo, 0.25 h
# Spleen [17] = assay: Biodistribution in ddY mouse spleen at 1 uCi/100 uL, iv after 15 mins by gamma counting; format: ADME, organism-based; details: in vivo, 0.25 h
# Lung [18] = assay: Biodistribution in ddY mouse lung at 1 uCi/100 uL, iv after 15 mins by gamma counting; format: ADME, organism-based; details: in vivo, 0.25 h
# Kidney [19] = assay: Biodistribution in ddY mouse kidney at 1 uCi/100 uL, iv after 15 mins by gamma counting; format: ADME, organism-based; details: in vivo, 0.25 h; how it was run: as §1
# Stomach [20] = assay: Biodistribution in ddY mouse stomach at 1 uCi/100 uL, iv after 15 mins by gamma counting; format: ADME, organism-based; details: in vivo, 0.25 h
# Intestine [21] = assay: Biodistribution in ddY mouse intestine at 1 uCi/100 uL, iv after 15 mins by gamma counting; format: ADME, organism-based; details: in vivo, 0.25 h; how it was run: as §1
# Thyroid gland [22] = assay: Biodistribution in ddY mouse thyroid at 1 uCi/100 uL, iv after 15 mins by gamma counting; format: ADME, organism-based; details: in vivo, 0.25 h
# Blood [23] = assay: Biodistribution in ddY mouse blood at 1 uCi/100 uL, iv after 30 mins by gamma counting; format: ADME, organism-based; details: in vivo, 0.5 h; how it was run: as §1
# Brain [24] = assay: Biodistribution in ddY mouse brain at 1 uCi/100 uL, iv after 30 mins by gamma counting; format: ADME, organism-based; details: in vivo, 0.5 h; how it was run: as §1
# Heart [25] = assay: Biodistribution in ddY mouse heart at 1 uCi/100 uL, iv after 30 mins by gamma counting; format: ADME, organism-based; details: in vivo, 0.5 h; how it was run: as §1
# Liver [26] = assay: Biodistribution in ddY mouse liver at 1 uCi/100 uL, iv after 30 mins by gamma counting; format: ADME, organism-based; details: in vivo, 0.5 h
# Spleen [27] = assay: Biodistribution in ddY mouse spleen at 1 uCi/100 uL, iv after 30 mins by gamma counting; format: ADME, organism-based; details: in vivo, 0.5 h
# Lung [28] = assay: Biodistribution in ddY mouse lung at 1 uCi/100 uL, iv after 30 mins by gamma counting; format: ADME, organism-based; details: in vivo, 0.5 h
# Kidney [29] = assay: Biodistribution in ddY mouse kidney at 1 uCi/100 uL, iv after 30 mins by gamma counting; format: ADME, organism-based; details: in vivo, 0.5 h
# Stomach [30] = assay: Biodistribution in ddY mouse stomach at 1 uCi/100 uL, iv after 30 mins by gamma counting; format: ADME, organism-based; details: in vivo, 0.5 h
# Intestine [31] = assay: Biodistribution in ddY mouse intestine at 1 uCi/100 uL, iv after 30 mins by gamma counting; format: ADME, organism-based; details: in vivo, 0.5 h; how it was run: as §1
# Thyroid gland [32] = assay: Biodistribution in ddY mouse thyroid at 1 uCi/100 uL, iv after 30 mins by gamma counting; format: ADME, organism-based; details: in vivo, 0.5 h
# Blood [33] = assay: Biodistribution in ddY mouse blood at 1 uCi/100 uL, iv after 60 mins by gamma counting; format: ADME, organism-based; details: in vivo, 1 h; how it was run: as §1
# Brain [34] = assay: Biodistribution in ddY mouse brain at 1 uCi/100 uL, iv after 60 mins by gamma counting; format: ADME, organism-based; details: in vivo, 1 h; how it was run: as §1
# Heart [35] = assay: Biodistribution in ddY mouse heart at 1 uCi/100 uL, iv after 60 mins by gamma counting; format: ADME, organism-based; details: in vivo, 1 h; how it was run: as §1
# Liver [36] = assay: Biodistribution in ddY mouse liver at 1 uCi/100 uL, iv after 60 mins by gamma counting; format: ADME, organism-based; details: in vivo, 1 h
# Spleen [37] = assay: Biodistribution in ddY mouse spleen at 1 uCi/100 uL, iv after 60 mins by gamma counting; format: ADME, organism-based; details: in vivo, 1 h
# Lung [38] = assay: Biodistribution in ddY mouse lung at 1 uCi/100 uL, iv after 60 mins by gamma counting; format: ADME, organism-based; details: in vivo, 1 h
# Kidney [39] = assay: Biodistribution in ddY mouse kidney at 1 uCi/100 uL, iv after 60 mins by gamma counting; format: ADME, organism-based; details: in vivo, 1 h
# Stomach [40] = assay: Biodistribution in ddY mouse stomach at 1 uCi/100 uL, iv after 60 mins by gamma counting; format: ADME, organism-based; details: in vivo, 1 h
# Intestine [41] = assay: Biodistribution in ddY mouse intestine at 1 uCi/100 uL, iv after 60 mins by gamma counting; format: ADME, organism-based; details: in vivo, 1 h; how it was run: as §1
# Thyroid gland [42] = assay: Biodistribution in ddY mouse thyroid at 1 uCi/100 uL, iv after 60 mins by gamma counting; format: ADME, organism-based; details: in vivo, 1 h
# Blood [43] = assay: Biodistribution in ddY mouse blood at 1 uCi/100 uL, iv after 120 mins by gamma counting; format: ADME, organism-based; details: in vivo, 2 h; how it was run: as §1
# Brain [44] = assay: Biodistribution in ddY mouse brain at 1 uCi/100 uL, iv after 120 mins by gamma counting; format: ADME, organism-based; details: in vivo, 2 h; how it was run: as §1
# Heart [45] = assay: Biodistribution in ddY mouse heart at 1 uCi/100 uL, iv after 120 mins by gamma counting; format: ADME, organism-based; details: in vivo, 2 h; how it was run: as §1
# Liver [46] = assay: Biodistribution in ddY mouse liver at 1 uCi/100 uL, iv after 120 mins by gamma counting; format: ADME, organism-based; details: in vivo, 2 h
# Spleen [47] = assay: Biodistribution in ddY mouse spleen at 1 uCi/100 uL, iv after 120 mins by gamma counting; format: ADME, organism-based; details: in vivo, 2 h
# Lung [48] = assay: Biodistribution in ddY mouse lung at 1 uCi/100 uL, iv after 120 mins by gamma counting; format: ADME, organism-based; details: in vivo, 2 h
# Kidney [49] = assay: Biodistribution in ddY mouse kidney at 1 uCi/100 uL, iv after 120 mins by gamma counting; format: ADME, organism-based; details: in vivo, 2 h; how it was run: as §1
# Stomach [50] = assay: Biodistribution in ddY mouse stomach at 1 uCi/100 uL, iv after 120 mins by gamma counting; format: ADME, organism-based; details: in vivo, 2 h
# Intestine [51] = assay: Biodistribution in ddY mouse intestine at 1 uCi/100 uL, iv after 120 mins by gamma counting; format: ADME, organism-based; details: in vivo, 2 h; how it was run: as §1
# Thyroid gland [52] = assay: Biodistribution in ddY mouse thyroid at 1 uCi/100 uL, iv after 120 mins by gamma counting; format: ADME, organism-based; details: in vivo, 2 h
structure (smiles),measurement,setting,value
Nc1ccc(/C=C/C(=O)/C=C/c2ccc([125I])cc2)cc1,Ratio,Brain [1],8.44
same,logD,[2],3.26
same,Drug uptake,Blood [3],3.89 % ID/g
same,Drug uptake,Brain [4],4.56 % ID/g
same,Drug uptake,Heart [5],7.06 % ID/g
same,Drug uptake,Liver [6],16.98 % ID/g
same,Drug uptake,Spleen [7],2.8 % ID/g
same,Drug uptake,Lung [8],9.25 % ID/g
same,Drug uptake,Kidney [9],11.2 % ID/g
same,Drug uptake,Stomach [10],1.37 % ID/organ
same,Drug uptake,Intestine [11],2.27 % ID/g
same,Drug uptake,Thyroid gland [12],8.64 % ID/g
same,Drug uptake,Blood [13],4.93 % ID/g
same,Drug uptake,Brain [14],2.37 % ID/g
same,Drug uptake,Heart [15],3.45 % ID/g
same,Drug uptake,Liver [16],29.08 % ID/g
same,Drug uptake,Spleen [17],2.02 % ID/g
same,Drug uptake,Lung [18],6.06 % ID/g
same,Drug uptake,Kidney [19],22.81 % ID/g
same,Drug uptake,Stomach [20],3.1 % ID/organ
same,Drug uptake,Intestine [21],6.9 % ID/g
same,Drug uptake,Thyroid gland [22],8.39 % ID/g
same,Drug uptake,Blood [23],4.12 % ID/g
same,Drug uptake,Brain [24],1.36 % ID/g
same,Drug uptake,Heart [25],2.01 % ID/g
same,Drug uptake,Liver [26],24.17 % ID/g
same,Drug uptake,Spleen [27],1.79 % ID/g
same,Drug uptake,Lung [28],4.81 % ID/g
same,Drug uptake,Kidney [29],16.31 % ID/g
same,Drug uptake,Stomach [30],3.12 % ID/organ
same,Drug uptake,Intestine [31],10.85 % ID/g
same,Drug uptake,Thyroid gland [32],11.49 % ID/g
same,Drug uptake,Blood [33],1.72 % ID/g
same,Drug uptake,Brain [34],0.54 % ID/g
same,Drug uptake,Heart [35],0.83 % ID/g
same,Drug uptake,Liver [36],16.43 % ID/g
same,Drug uptake,Spleen [37],0.8 % ID/g
same,Drug uptake,Lung [38],2.43 % ID/g
same,Drug uptake,Kidney [39],9 % ID/g
same,Drug uptake,Stomach [40],2.12 % ID/organ
same,Drug uptake,Intestine [41],25.97 % ID/g
same,Drug uptake,Thyroid gland [42],14.14 % ID/g
same,Drug uptake,Blood [43],2.52 % ID/g
same,Drug uptake,Brain [44],0.4 % ID/g
same,Drug uptake,Heart [45],1.11 % ID/g
same,Drug uptake,Liver [46],17.57 % ID/g
same,Drug uptake,Spleen [47],1.13 % ID/g
same,Drug uptake,Lung [48],2.82 % ID/g
same,Drug uptake,Kidney [49],9.52 % ID/g
same,Drug uptake,Stomach [50],3.07 % ID/organ
same,Drug uptake,Intestine [51],25.7 % ID/g
same,Drug uptake,Thyroid gland [52],21.98 % ID/g

# — ChEMBL document CHEMBL1765020, “Synthesis and structure-affinity relationships of novel dibenzylideneacetone derivatives as probes for β-amyloid plaques” (J Med Chem, 2011)
